This note sets out measurements from ChEMBL document CHEMBL2093137, “WHO-TDR NTD Screening”.

≈ marks a conversion by molar mass, not a printed value.

In data set [1] the test system is Onchocerca lienalis. Kind of data set: WHO-TDR: Onchocerciasis. Type of data set: functional. More on the design: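 at 12.5 µM on microfilariae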. In short, it runs like this: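 Following previously published standard procedures, with reference drugs as positive controls, a diverse Life Chemicals library was tested on whole Onchocerca ochengi or Onchocerca lienalis microfilariae. The library held 10,000 compounds filtered for drug-likeness and reactive groups. Activity is recorded both as percent inhibition and as IC50.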

Data set [2] has as its system Brugia malayi. Kind of data set: WHO-TDR: Lymphatic Filariasis. Type of data set: functional. On the set-up: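 tested at 10 µM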. The procedure, abridged: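 Following previously published standard procedures, compounds were tested on whole Brugia malayi microfilariae, with reference drugs as positive controls. They came from a diverse Life Chemicals collection of 10,000 compounds filtered for drug-likeness and reactive groups. Results appear as percent inhibition and as IC50.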

Data set [3] deals with Trypanosoma brucei brucei. Put plainly: WHO-TDR: Human African Trypanosomiasis (HAT). Type of data set: functional, organism-based. As to conditions: Squib-427. The procedure, abridged:
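Whole-organism screen of a 10,000-compound diverse library from Life Chemicals, filtered for drug-likeness and reactive groups, against bloodstream forms of Trypanosoma brucei Squib 427 strain. The assay followed previously published standard procedures, with reference drugs as positive controls. Antiparasitic potency is reported as IC50.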

Data set [4] has as its system Schistosoma mansoni. Kind of data set: WHO-TDR: Schistosomiasis. Type of data set: functional. More on the design: concentration or dose not given beside the values. The procedure, abridged: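 Activity appears as percent inhibition and as IC50. The underlying screen tested a diverse library of 10,000 compounds, supplied by Life Chemicals, on whole larval and/or adult worms of the Puerto Rican strain of Schistosoma mansoni.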

Data set [5] relates to Trypanosoma cruzi. Put plainly: WHO-TDR: Chagas disease. Type of data set: functional, organism-based, Homo sapiens. Particulars: MRC5. In short, it runs like this: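 Each IC50 reflects antiparasitic potency against intracellular amastigotes of Trypanosoma cruzi Tulahuen CL2 beta-galactosidase strain. These were cultured in MRC-5SV2 human lung fibroblasts and exposed to a 10,000-compound diverse Life Chemicals library screened according to published standard procedures with a reference drug as positive control.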

Data set [6] has as its system Leishmania infantum. Put plainly: WHO-TDR: Leishmaniasis. As to conditions: Macrophage. Type of data set: functional, organism-based, Mus musculus. In short, it runs like this:
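Whole-organism screen of a 10,000-compound diverse library from Life Chemicals, filtered for drug-likeness and reactive groups, against intracellular amastigotes of Leishmania infantum MHOM/MA(BE)/67 in murine peritoneal macrophage host cells. The assay followed previously published standard procedures, with a reference drug as positive control. Antiparasitic potency is reported as IC50.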

In data set [7] the test system is Plasmodium falciparum K1. Put plainly: WHO-TDR: Malaria. As to conditions: Erythrocyte. Type of data set: functional, organism-based, Homo sapiens. The procedure, abridged:
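Whole-organism screen of a 10,000-compound diverse library from Life Chemicals, filtered for drug-likeness and reactive groups, against intra-erythrocytic Plasmodium falciparum K1 strain in human red blood cells. The assay followed previously published standard procedures, with a reference drug as positive control. Antiplasmodial potency is reported as IC50.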

Data set [8] can be described thus: WHO-TDR: Cytotoxicity. As to conditions: human, MRC5 cells. Type of data set: toxicity, cell-based.

On to `Cc1cccc(-c2nc(CCNC(=O)c3ccco3)cs2)c1`, for which the “% Inhibition” value in data set [1], in data set [2] and in data set [4] was 0% in each case. The IC50 in data set [3] amounted to 0.307 µg/mL (≈ 0.983 µM); in data set [5] it was 2.46 µg/mL (≈ 7.87 µM); in data set [6], 3.95 µg/mL (≈ 12.7 µM); in data set [7] it was 6.12 µg/mL (≈ 19.6 µM); in data set [8], 4.35 µg/mL (≈ 13.9 µM).
Regarding `CCOc1ccc2nc(N(Cc3cccnc3)C(=O)CSc3ccc(F)cc3)sc2c1`, the “% Inhibition” value in data set [1] is listed as 26.7%; in data set [2], 0%; in data set [4] it was 0%. The IC50 in data set [3] was more than 13.6 µg/mL; in data set [5], 0.223 µg/mL (≈ 0.492 µM); in data set [6], more than 13.6 µg/mL; in data set [7] it was 11 µg/mL (≈ 24.2 µM); in data set [8], more than 13.6 µg/mL.
With `O=C(c1c(F)cccc1F)N(Cc1ccccn1)c1nc2ccccc2s1`, the “% Inhibition” value in data set [1] stood at 4.601%; in data set [2] it was 0%; in data set [4], 0%. In addition, the IC50 is more than 11.4 µg/mL in data set [3]; 0.546 µg/mL (≈ 1.43 µM) in data set [5]; 3.7 µg/mL (≈ 9.71 µM) in data set [6]; 7.58 µg/mL (≈ 19.9 µM) in data set [7]; 2.13 µg/mL (≈ 5.58 µM) in data set [8].
In the case of `CC(C)S(=O)(=O)c1ccc(C(=O)Nc2ccccc2-c2nc3ccccc3[nH]2)cc1`, the figures for the “% Inhibition” value in data set [1], in data set [2] and in data set [4] were 13.3%, 0% and 0%, respectively. Also, the IC50 in data set [3] is more than 12.6 µg/mL; in data set [5], more than 12.6 µg/mL; in data set [6], 0.407 µg/mL (≈ 0.97 µM); in data set [7], more than 12.6 µg/mL; in data set [8] it was more than 12.6 µg/mL.
For the compound `CN(C)CCCN(C(=O)/C=C/c1ccccc1)c1nc2ccccc2s1`, the “% Inhibition” value was 25.05% in data set [1], 0% in data set [2] and 100% in data set [4]. In addition, the IC50 was found to be 0.35 µg/mL (≈ 0.958 µM) in data set [3]; 0.406 µg/mL (≈ 1.11 µM) in data set [5]; 0.39 µg/mL (≈ 1.07 µM) in data set [6]; 1.74 µg/mL (≈ 4.76 µM) in data set [7]; 3.81 µg/mL (≈ 10.4 µM) in data set [8].
`CCCCN(C)S(=O)(=O)c1ccc(C(=O)N2CCN(c3nc4c(C)ccc(C)c4s3)CC2)cc1`: the entries for the “% Inhibition” value in data set [1], in data set [2] and in data set [4] were 13.3%, 16.67% and 0%, respectively. In addition, the IC50 was more than 15 µg/mL in data set [3]; more than 15 µg/mL in data set [5]; 0.223 µg/mL (≈ 0.446 µM) in data set [6]; more than 15 µg/mL in data set [7]; more than 15 µg/mL in data set [8].
Consider `Fc1ccc(Nc2nc(N3CCCC3)nc(N3CCCC3)n2)cc1`, for which the “% Inhibition” value in data set [1] came to 9.215%; in data set [2] it was 0%; in data set [4], 0%. Besides, the IC50 is 0.442 µg/mL (≈ 1.35 µM) in data set [3]; 3.85 µg/mL (≈ 11.7 µM) in data set [5]; more than 10.9 µg/mL in data set [6]; more than 10.9 µg/mL in data set [7]; more than 10.9 µg/mL in data set [8].
For `O=C(Nc1ccc2c(c1)N(C(=O)C1CC1)CCC2)c1cccc(C(F)(F)F)c1`, the “% Inhibition” value in data set [1] amounted to 13.3%; in data set [2], 0%; in data set [4], 0%. Moreover, the IC50 was 3.69 µg/mL (≈ 9.49 µM) in data set [3]; 0.808 µg/mL (≈ 2.08 µM) in data set [5]; more than 11.7 µg/mL in data set [6]; 4.56 µg/mL (≈ 11.7 µM) in data set [7]; more than 11.7 µg/mL in data set [8].
As for `CCCc1cc(=O)n(CC(=O)Nc2ccc(C)cc2)c(-n2nc(C)cc2C)n1`, the “% Inhibition” value in data set [1] is reported as 27.7%; in data set [2] it was 0%; in data set [4], 0%. For the same compound, the IC50 was 6.35 µg/mL (≈ 16.7 µM) in data set [3]; 0.764 µg/mL (≈ 2.01 µM) in data set [5]; more than 11.4 µg/mL in data set [6]; more than 11.4 µg/mL in data set [7]; 10.5 µg/mL (≈ 27.6 µM) in data set [8].
On to `COc1ccc(Cl)c2sc(N(CCCN(C)C)C(=O)c3ccc(Br)s3)nc12`, for which the entries for the “% Inhibition” value in data set [1], in data set [2] and in data set [4] were 0%, 0% and 100%, respectively. Moreover, the IC50 was 5.66 µg/mL (≈ 11.6 µM) in data set [3]; 1.77 µg/mL (≈ 3.62 µM) in data set [5]; 0.51 µg/mL (≈ 1.04 µM) in data set [6]; more than 15.8 µg/mL in data set [7]; 6.71 µg/mL (≈ 13.7 µM) in data set [8].
Consider `COc1ccc(Cl)c2sc(N(CCCN(C)C)C(=O)c3ccco3)nc12`, for which the “% Inhibition” value in data set [1], in data set [2] and in data set [4] was 0% throughout. The IC50 in data set [3] is 4.08 µg/mL (≈ 10.4 µM); in data set [5] it was 1.36 µg/mL (≈ 3.46 µM); in data set [6], 0.418 µg/mL (≈ 1.06 µM); in data set [7], more than 12.9 µg/mL; in data set [8], 4.17 µg/mL (≈ 10.6 µM).
As to `CCSc1ccccc1C(=O)Nc1nnc(-c2cccs2)o1`, the results for the “% Inhibition” value in data set [1], in data set [2] and in data set [4] were 20%, 0% and 0%, respectively. The IC50 was 0.656 µg/mL (≈ 1.98 µM) in data set [3]; 0.413 µg/mL (≈ 1.25 µM) in data set [5]; 6.77 µg/mL (≈ 20.4 µM) in data set [6]; more than 9.94 µg/mL in data set [7]; 5.3 µg/mL (≈ 16 µM) in data set [8].
`Cc1nn(-c2ccc(F)cc2)c2ncc(C(=O)NCc3ccco3)c(Cl)c12`: the “% Inhibition” value in data set [1] was 0%; in data set [2] it was 0%; in data set [4], 25%. Besides, the IC50 in data set [3] amounted to 0.292 µg/mL (≈ 0.759 µM); in data set [5], 0.398 µg/mL (≈ 1.03 µM); in data set [6] it was 3.74 µg/mL (≈ 9.71 µM); in data set [7] it was 8.26 µg/mL (≈ 21.5 µM); in data set [8], 1.31 µg/mL (≈ 3.41 µM).
With `O=C(Nc1ccncc1)c1cccn(Cc2ccc(F)cc2)c1=O`, the “% Inhibition” value is reported as -1% in data set [1], 0% in data set [2] and 0% in data set [4]. The IC50 is more than 9.7 µg/mL in data set [3]; 0.45 µg/mL (≈ 1.39 µM) in data set [5]; more than 9.7 µg/mL in data set [6]; more than 9.7 µg/mL in data set [7]; 2.53 µg/mL (≈ 7.83 µM) in data set [8].
In the case of `COc1ccc(C)c2sc(N(CCCN(C)C)C(=O)c3ccccc3SC)nc12`, the “% Inhibition” value turned out to be 13.3% in data set [1], 0% in data set [2] and 0% in data set [4]. In addition, the IC50 in data set [3] stood at 0.432 µg/mL (≈ 1.01 µM); in data set [5] it was 5.29 µg/mL (≈ 12.3 µM); in data set [6], 4.53 µg/mL (≈ 10.5 µM); in data set [7], 0.506 µg/mL (≈ 1.18 µM); in data set [8], 4.42 µg/mL (≈ 10.3 µM).
For the compound `O=C(COc1ccc(Cl)cc1Cl)N(Cc1ccccn1)c1nc2ccccc2s1`, the “% Inhibition” value in data set [1], in data set [2] and in data set [4] was 0% throughout. Moreover, the IC50 in data set [3] is more than 13.3 µg/mL; in data set [5], 0.863 µg/mL (≈ 1.94 µM); in data set [6], 4.32 µg/mL (≈ 9.71 µM); in data set [7], more than 13.3 µg/mL; in data set [8], more than 13.3 µg/mL.
As for `O=C(Nc1nc(-c2ccccn2)cs1)C1CCN(S(=O)(=O)c2cccs2)CC1`, the “% Inhibition” value in data set [1] is 9.31%; in data set [2], 0%; in data set [4] it was 0%. The IC50 in data set [3] was more than 13 µg/mL; in data set [5], 0.434 µg/mL (≈ 0.999 µM); in data set [6] it was more than 13 µg/mL; in data set [7] it was more than 13 µg/mL; in data set [8], more than 13 µg/mL.
Consider `CCN(C1CCCCC1)S(=O)(=O)c1ccc(C(=O)Nc2nc(-c3ccccn3)cs2)cc1`, for which the “% Inhibition” value turned out to be 80% in data set [1], 0% in data set [2] and 0% in data set [4]. Besides, the IC50 was 11.7 µg/mL (≈ 24.8 µM) in data set [3]; 0.459 µg/mL (≈ 0.975 µM) in data set [5]; 4.57 µg/mL (≈ 9.71 µM) in data set [6]; more than 14.1 µg/mL in data set [7]; 5.19 µg/mL (≈ 11 µM) in data set [8].
Turning to `COc1ccc(OC)c(-c2csc(NC(=O)Cc3ccc(SC)cc3)n2)c1`, the entries for the “% Inhibition” value in data set [1], in data set [2] and in data set [4] were 11.35%, 0% and 0%, respectively. In addition, the IC50 in data set [3] is 3.52 µg/mL (≈ 8.79 µM); in data set [5], 0.663 µg/mL (≈ 1.66 µM); in data set [6], more than 12 µg/mL; in data set [7], 3.55 µg/mL (≈ 8.87 µM); in data set [8] it was more than 12 µg/mL.
